Compound activity as filed in PubChem.
A selection: hits, their analogues and other compounds. The true share with any hit is near 1.5%.
DSG3 Ab inh: blocks pemphigus antibody binding to human desmoglein-3; binding (percent of control), % at 10 µM; 310,000 tested, 0.48% active; DSG3-coupled beads, scFv-anti-DSG3-GFP binding, flow cytometry; stronger effect = lower value;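 active = binding more than 3 SD below its plate's average and above zero; inconclusive = below that plate limit but binding exactly zero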;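 also: hits lower antibody fragment binding to DSG3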
HDAC3 inhib: inhibitors of human histone deacetylase 3; inhibition, % at 8.3 µM; recombinant HDAC3, fluorogenic peptide/trypsin coupled, fluorescence; 320,000 tested, 0.15% active; in the data active = inhibition above about 26%, passing the limit was not always enough; inconclusive = no clear call, values can overlap the other calls
Target sequence (O15379 whole entry, looked up): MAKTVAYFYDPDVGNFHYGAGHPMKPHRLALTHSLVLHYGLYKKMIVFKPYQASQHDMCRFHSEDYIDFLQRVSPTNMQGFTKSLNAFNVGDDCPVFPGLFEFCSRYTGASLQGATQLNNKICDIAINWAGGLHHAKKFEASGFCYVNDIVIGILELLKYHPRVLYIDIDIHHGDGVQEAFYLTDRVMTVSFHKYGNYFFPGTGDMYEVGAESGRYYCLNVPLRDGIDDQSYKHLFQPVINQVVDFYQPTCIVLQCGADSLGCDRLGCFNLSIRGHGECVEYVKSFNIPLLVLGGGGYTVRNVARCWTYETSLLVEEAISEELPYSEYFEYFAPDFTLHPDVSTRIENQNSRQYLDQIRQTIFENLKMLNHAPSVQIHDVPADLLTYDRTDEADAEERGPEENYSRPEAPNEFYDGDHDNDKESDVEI
Arrestin-AP2 inh: blocks beta-arrestin peptide binding to AP2 adaptin | FITC-arrestin peptide / GST-AP2 beads, flow cytometry; AP2 beta2 appendage carries R879A mutation | inhibition, % at 10 µM | 340,000 tested, 0.31% active;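 active = inhibition above a set limit, near 3 SD of compounds lacking own fluorescence, cut at about 54% in these data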;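 also: plate controls were DMSO wells for no effect and 5 µM unlabelled arrestin peptide for full effect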
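System: GST-tagged AP2 beta2-adaptin appendage (R879A) on 4 µm glutathione beads / Reagent: FITC-arrestin peptide, 50 nM / Detection: HyperCyt-sampled flow cytometry, FL1 channel, ex 488/em 535 nm / Timing: 12 min plus 1 h, RT / Buffer or medium: PBS plus Tween 20 (0.05%) and BSA (0.1%)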
T cell HTS: modulates CD8 T cell binding to vesicles | 2C CD8+ T cell-vesicle binding, flow cytometry; stronger effect = lower value | response (vesicle binding), % at 7 µM | 330,000 tested, 0.068% active;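 active = response, share of CD8 T cells binding vesicles, and their 90th percentile fluorescence all below set limits, cut at about 80% in these data, passing the limit was not always enough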;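 also: values below 100% mean blocked vesicle binding to the CD8+ T cells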
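Also added: QL9-peptide-loaded Drosophila micro-vesicles bearing Ld, ICAM-1 and B7-1; Test system: purified 2C TCR transgenic mouse naive CD8+ T cells; Measured by: cytometric PE anti-B7-1 and Alexa647 anti-CD8 signals after 1% paraformaldehyde fixation; Timing: binding step 1.5 h, 37 °C, antibody labelling 20 min, ice.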
LANA-H2B inh: blocks KSHV LANA binding to histone H2A/H2B. Q9QR71. cell-free LANA-H2A/H2B peptide, fluorescence polarization. inhibition, % (test concentration not listed). 320,000 tested, 0.6% active; in the data active = inhibition mostly above about 10%, no sharp cut-off; inactive = mostly below about 6.7%
Arr-AP2 CP1: inhibitors of human beta-arrestin and AP2 interaction | 1,300 tested, 2% active | shares compounds with Arrestin-AP2 inh | AID 504908 | inhibition, % at 10 µM | GST-AP2 beads, FITC arrestin peptide binding, flow cytometry; GST-fused beta2-adaptin appendage, R879A mutant;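 active = inhibition above a set limit, roughly 3 SD of non-fluorescent compound noise, cut at about 38% in these data; inactive = inhibition at or below that limit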;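 also: loss of bead fluorescence from 50 nM FITC arrestin peptide bound to appendage; 0% = negative control wells and 100% = excess unlabelled arrestin peptide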
GST-FITC bead: GST-GSH bead binding interference, counter-screen; GST-fluorescein binding to GSH beads, fluorescence; shares compounds with Arrestin-AP2 inh; 1,300 tested, 2% active; inhibition, % at 10 µM;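 active = inhibition above 50%, about 3 SD of the inhibition seen with non-fluorescent compounds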;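 also: fluorescein maleimide labelled GST captured on 4 micron glutathione beads; higher means more loss of bead fluorescence from quenching or blocked binding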
Starred values were filed as active, the others as inactive; i = inactive; ? = inconclusive; / = no result given.

SMILES	DSG3 Ab inh	HDAC3 inhib	Arrestin-AP2 inh	T cell HTS	LANA-H2B inh	Arr-AP2 CP1	GST-FITC bead
CC1CCN(S(=O)(=O)c2ccc(C(=O)N3CCCC3C(=O)O)cc2)CC1 (stereo not drawn)	103	0	9	266	/	/	/
O=C1CC(c2ccco2)CC(O)=C1C=NCCN1CCN(C(=S)Nc2ccccc2)CC1 (stereo not drawn)	102	-3	56*	384	-1	-9	-5
Cc1ccc(-n2ncc3c(N4CCCC4)ncnc32)c(C)c1	100	9	9	338	-4	/	/
COCCNc1nc2ccccc2nc1NS(=O)(=O)c1ccc(C)cc1C	97	-15	105*	588	-1	-8	-8
CC(C)CN(C(=O)c1ccc(S(=O)(=O)N2CCCC2)cc1)C1CCS(=O)(=O)C1 (stereo not drawn)	99	-9	55*	322	0	8	-8
Cc1cc2occ(CC(=O)N(C)CC(=O)Nc3ccccc3C(F)(F)F)c2cc1C	/	4	7	372	0	/	/
CC1(C)Oc2ccc3ccc(=O)oc3c2/C(=C/Nc2ccc(O)cc2)C1=O	99	-8	55*	358	-3	-10	-4
CCOc1ccc(S(=O)(=O)NC2CCCCCC2)cc1	102	-1	57*	456	2	-3	1
Fc1ccccc1COc1ccc2ccccc2c1CNc1nn[nH]n1	94	11	2	223	3	/	/
CCOc1ccc(S(=O)(=O)N2CCOCC2)cc1NC(=O)CN1C(=O)NC(C)(c2ccc(C)cc2)C1=O (stereo not drawn)	101	/	-1	/	/	/	/
CCOc1ccc(-n2c(SCC(=O)Nc3cc(C)on3)nnc2-c2c[nH]c3ccccc23)cc1	101	-3	4	819	2	/	/
O=C(CNC(=O)c1ccccc1)NCC(c1ccco1)N1CCCC1 (stereo not drawn)	141	-1	21	227	1	/	/
O=C(C[n+]1ccc2ccccc2c1)c1cccc2ccccc12	107	2	-10	147	2	/	/
CN(C)CC/C=C1/c2ccccc2CS(=O)(=O)c2ccccc21	97	9	-19	i	1	/	/
CC1CN(C(=O)c2ccc(NS(=O)(=O)c3ccc(F)c(F)c3)cc2)CC(C)O1 (stereo not drawn)	76	-4	56*	245	1	-1	-11
CCCCN(C(=O)c1ccc(C#N)cc1)c1c(N)n(CCC)c(=O)[nH]c1=O	99	-4	-4	370	-4	/	/
NCCC(=O)NCCc1cnc[nH]1	102	-4	5	168	3	/	/
COC(=O)c1cc(OC)c(OC)cc1NC(=S)N1CCCC1	111	-1	56*	218	2	2	-5
CCOC(=O)N1CCN(C(=O)COC(=O)c2ccc(Cl)nc2)CC1	101	-2	-1	207	-5	/	/
Cc1ccc(NC(=O)CCS(=O)(=O)c2ccccc2)cc1S(=O)(=O)N1CCCCCC1	102	/	58*	/	/	-10	0
CSc1ncccc1C(=O)N1CCCC(N2CCN(c3ccccc3F)CC2)C1 (stereo not drawn)	111	2	24	155	2	/	/
CC(Sc1ccc(Cl)cc1)C(=O)N(C)CC(=O)Nc1ccc(N2CCOCC2)cc1 (stereo not drawn)	101	-2	56*	189	1	5	-7
COc1cccc(N2CCN(Cc3nnnn3C3CCCCC3)CC2)c1	106	1	20	223	7	/	/
COc1ccc(NC(=O)CN(C)CC(=O)N2CC(=O)Nc3ccccc32)cc1	97	1	-5	229	-3	/	/
Cc1cc2oc(=O)cc(CNc3ccccc3F)c2cc1O	100	-1	-7	426	6	/	/
CCCCN(S(=O)(=O)c1ccccc1)S(=O)(=O)c1ccccc1	108	6	5	504	0	/	/
COc1ccc(CNC(=O)C2CCC(=O)N(C3CCCCCC3)C2)c(OC)c1 (stereo not drawn)	100	/	/	/	/	/	/
COc1ccc(OC)c(NC(=O)CSc2nc3scc(C)c3c(=O)[nH]2)c1	93	-1	20	175	-2	/	/
COc1ccc(Br)cc1C(=O)Nc1ccccc1N1CCCC1	101	3	-3	623	4	/	/
